Laboratory results published in ChEMBL document CHEMBL1128460, “Design, synthesis, and structure-activity relationships of a new series of alpha-adrenergic agonists: spiro[(1,3-diazacyclopent-1-ene)-5,2'-(1',2',3',4'- tetrahydronaphthalene)]” (J Med Chem, 1995).

Key:
Canis familiaris [1] = species: Canis familiaris; experiment: Maximal contractile response obtained with the agonist (expressed as a percentage of the maximal contraction to phenylephrine in the dog saphenous vein); assay type: functional, Canis lupus familiaris
How it was run: (§1)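 Vessel segments from mongrel dogs (15–25 kg) anesthetized with pentobarbital (30 mg/kg iv), mounted for isometric tension in physiological saline. Equilibrated 90 min with bath changes every 30 min, rauwolscine (10^-7 M) present throughout. Primed with KCl (100 mM), then phenylephrine (1 µM). Agonist concentration–response curves run at half-log steps, giving EC50 (µM) and Emax as % of phenylephrine maximum; mean ±SD.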

[2] = Ratio of C20 (pithed rat) to that of EC50(saphenous vein); assay type: functional
[3] = ratio of C20 obtained in the absence or presence of [C20 ( 0.1 mg of prazosin ) / C20 (control)]; assay type: functional
How it was run: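 Pithed rats pretreated with tertatolol (100 mg/kg), then 10 min later with prazosin (100 µg/kg). Cumulative iv agonist doses given another 10 min later at 20 s intervals. Arterial pressure recorded, C20 (dose giving +20 mmHg) determined. Ratio calculated as C20(prazosin)/C20(control); 3–6 determinations.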

[4] = ratio of C20 obtained in the absence or presence of [C20 (1 mg of yohimbine.) / C20 (control)]; assay type: functional
How it was run: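 Pithed rat arterial pressure assay with tertatolol (100 mg/kg) pretreatment, then yohimbine (1 mg/kg) 10 min later. Cumulative iv agonist doses given at 20 s intervals after a further 10 min, C20 (+20 mmHg dose) obtained. Ratio expressed as C20(yohimbine)/C20(control); 3–6 determinations.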

Canis familiaris [5] = species: Canis familiaris; experiment: Maximal contractile response obtained with the agonist (expressed as a percentage of the maximal contraction to phenylephrine in the dog femoral artery); assay type: functional, Canis lupus familiaris; how it was run: as §1
Canis familiaris [6] = species: Canis familiaris; experiment: Effective concentration for the agonist in the isolated blood vessel using in vitro saphenous vein; assay type: functional; details: Canis lupus familiaris; how it was run: as §1
[7] = biological target: T1, Adrenergic receptor alpha (Rattus norvegicus) (UniProt P15823+P23944+P43140+P22086+P19328+P22909); experiment: Alpha adrenergic activity was evaluated as concentration (iv) which increases the arterial pressure by 20 mmHg in the pithed rat; assay type: functional, organism-based; details: Artery
[8] = biological target: T1, Adrenergic receptor alpha (Rattus norvegicus); experiment: Alpha adrenergic activity was evaluated as maximal pressure response caused by agonist, expressed in mmHg (the maximum obtained with phenylephrine is 150 mmHg).; assay type: functional
[9] = biological target: T2, Alpha-2A adrenergic receptor (Homo sapiens, UniProt P08913); experiment: Binding affinity towards Alpha-2A adrenergic receptor in human platelets using [3H]RX-821002 as radioligand
T2 sequence (P08913 whole entry): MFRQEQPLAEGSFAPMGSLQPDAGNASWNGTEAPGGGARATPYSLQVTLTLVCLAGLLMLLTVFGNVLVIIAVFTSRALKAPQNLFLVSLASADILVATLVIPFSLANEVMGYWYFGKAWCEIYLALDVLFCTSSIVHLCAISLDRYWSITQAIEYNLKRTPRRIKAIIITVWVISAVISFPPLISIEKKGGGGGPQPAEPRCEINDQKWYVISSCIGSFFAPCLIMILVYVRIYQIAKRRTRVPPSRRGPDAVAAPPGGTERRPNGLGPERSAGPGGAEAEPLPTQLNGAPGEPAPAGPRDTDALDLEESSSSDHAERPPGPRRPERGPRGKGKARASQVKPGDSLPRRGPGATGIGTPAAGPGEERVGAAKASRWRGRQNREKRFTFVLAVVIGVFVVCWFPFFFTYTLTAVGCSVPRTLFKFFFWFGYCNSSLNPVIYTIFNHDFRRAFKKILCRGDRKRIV
How it was run: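 Human platelet membranes with [3H]RX821002 (1.5 nM), nonspecific binding with phentolamine (10 µM). Displacement at nine concentrations spanning 3 orders of magnitude, IC50 by log-probit analysis, converted to Ki using Scatchard Kd. ≥3 independent duplicate experiments.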

[10] = biological target: T3, Adrenergic receptor alpha-1 (Rattus norvegicus, UniProt P15823+P23944+P43140); experiment: Displacement of [3H]prazosin from rat cortex Alpha-1 adrenergic receptor
T3 sequence (P15823 whole entry): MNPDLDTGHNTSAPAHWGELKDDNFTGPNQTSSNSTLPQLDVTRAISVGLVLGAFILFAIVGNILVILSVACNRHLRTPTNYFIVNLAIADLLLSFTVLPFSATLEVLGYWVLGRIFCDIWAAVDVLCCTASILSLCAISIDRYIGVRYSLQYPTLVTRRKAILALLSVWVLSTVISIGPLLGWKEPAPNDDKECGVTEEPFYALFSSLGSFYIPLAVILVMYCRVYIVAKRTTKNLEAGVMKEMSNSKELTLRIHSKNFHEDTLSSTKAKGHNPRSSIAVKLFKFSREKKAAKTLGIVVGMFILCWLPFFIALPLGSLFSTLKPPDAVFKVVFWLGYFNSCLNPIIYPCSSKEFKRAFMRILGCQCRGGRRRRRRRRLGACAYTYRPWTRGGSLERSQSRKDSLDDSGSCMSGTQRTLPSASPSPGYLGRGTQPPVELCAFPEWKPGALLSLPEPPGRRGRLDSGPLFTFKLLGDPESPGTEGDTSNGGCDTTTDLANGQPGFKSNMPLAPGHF
T3 sequence (P23944 whole entry): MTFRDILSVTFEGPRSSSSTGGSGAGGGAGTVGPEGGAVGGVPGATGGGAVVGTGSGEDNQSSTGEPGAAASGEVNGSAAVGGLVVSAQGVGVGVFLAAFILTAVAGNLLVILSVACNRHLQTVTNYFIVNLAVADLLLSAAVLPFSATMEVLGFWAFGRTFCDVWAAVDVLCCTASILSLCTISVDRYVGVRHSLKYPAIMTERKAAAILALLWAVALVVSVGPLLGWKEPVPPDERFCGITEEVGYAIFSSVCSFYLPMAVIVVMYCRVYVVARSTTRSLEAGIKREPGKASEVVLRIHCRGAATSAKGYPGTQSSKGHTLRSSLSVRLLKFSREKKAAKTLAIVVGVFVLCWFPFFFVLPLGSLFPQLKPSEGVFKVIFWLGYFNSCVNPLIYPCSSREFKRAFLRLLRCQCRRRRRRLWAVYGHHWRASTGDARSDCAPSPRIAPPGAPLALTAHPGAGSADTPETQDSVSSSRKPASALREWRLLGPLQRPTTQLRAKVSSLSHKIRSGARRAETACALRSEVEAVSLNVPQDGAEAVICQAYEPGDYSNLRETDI
T3 sequence (P43140 whole entry): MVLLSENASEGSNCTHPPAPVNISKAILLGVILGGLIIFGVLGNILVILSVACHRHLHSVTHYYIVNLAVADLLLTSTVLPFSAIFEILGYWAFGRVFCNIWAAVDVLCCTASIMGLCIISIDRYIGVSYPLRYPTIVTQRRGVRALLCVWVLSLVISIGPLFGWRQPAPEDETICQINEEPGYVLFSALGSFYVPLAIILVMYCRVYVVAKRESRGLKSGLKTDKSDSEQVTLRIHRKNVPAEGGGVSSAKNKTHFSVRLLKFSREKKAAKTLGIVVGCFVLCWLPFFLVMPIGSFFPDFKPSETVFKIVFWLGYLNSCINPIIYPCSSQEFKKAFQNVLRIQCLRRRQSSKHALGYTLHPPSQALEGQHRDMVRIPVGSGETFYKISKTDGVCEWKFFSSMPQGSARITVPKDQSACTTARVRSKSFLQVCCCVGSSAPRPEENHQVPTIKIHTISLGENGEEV
How it was run: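 Rat cortex membranes labelled with [3H]prazosin (0.3 nM), nonspecific binding with prazosin (10 µM). Nine drug concentrations spanning 3 log units, IC50 by log-probit analysis. Ki by Cheng–Prusoff using Kd from Scatchard saturation. At least three independent experiments in duplicate.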

Canis familiaris [11] = species: Canis familiaris; experiment: Effective concentration for the agonist in the isolated blood vessel using in vitro femoral artery; assay type: functional; details: Canis lupus familiaris; how it was run: as §1
[12] = Ratio of C20 (pithed rat) to that of EC50 (saphenous vein); assay type: functional
[13] = biological target: T4, Alpha-2B adrenergic receptor (Rattus norvegicus, UniProt P19328); experiment: Binding affinity towards Alpha-2B adrenergic receptor in neonatal rat lung using [3H]-RX-821002 as radioligand
T4 sequence (P19328 whole entry): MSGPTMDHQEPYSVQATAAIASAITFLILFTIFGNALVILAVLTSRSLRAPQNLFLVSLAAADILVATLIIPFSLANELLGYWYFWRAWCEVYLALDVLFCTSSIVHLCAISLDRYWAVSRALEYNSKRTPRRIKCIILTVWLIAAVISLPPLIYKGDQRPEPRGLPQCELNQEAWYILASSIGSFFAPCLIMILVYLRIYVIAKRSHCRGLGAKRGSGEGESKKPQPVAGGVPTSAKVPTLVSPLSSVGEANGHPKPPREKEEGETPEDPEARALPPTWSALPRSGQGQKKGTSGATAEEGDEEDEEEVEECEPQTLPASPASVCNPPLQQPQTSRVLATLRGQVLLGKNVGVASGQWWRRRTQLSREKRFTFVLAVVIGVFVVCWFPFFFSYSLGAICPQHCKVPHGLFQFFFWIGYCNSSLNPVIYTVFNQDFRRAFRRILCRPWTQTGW
How it was run: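 Neonatal rat lung membranes with [3H]RX821002 (0.5 nM), nonspecific binding with phentolamine (10 µM). Nine concentrations over 3 log units, IC50 by log-probit, Ki by Cheng–Prusoff with Scatchard-derived Kd. ≥3 independent experiments in duplicate.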

Compound | Emax (Canis familiaris [1]) | Ratio [2] | Ratio [3] | Ratio [4] | Emax (Canis familiaris [5]) | EC50 (Canis familiaris [6]) [nM] | C20 [7] [µg/kg] | Max [8] [mmHg] | Ki [9] [nM] | Ki [10] [nM] | EC50 (Canis familiaris [11]) [nM] | Ratio [12] | Ki [13] [nM]
C1=NCC2(CCc3cc4c(cc3C2)CCC4)N1 (stereo unspecified) | 17 | 1057 | 1.1 | 5 | 0 | 70 | 74 | 68 |  |  |  |  | 
CC1=NCC2(CCc3ccccc3C2)N1C (stereo unspecified) | 0 |  | 1 | 1.1 | 0 |  | 1060 | 73 |  |  |  |  | 
Cc1ccc2c(c1)CC1(CC2)CN=CN1 (stereo unspecified) | 64 |  |  |  | 5 | 260 | 8 | 111 | 7 | 1000 | 74000 | 31 | 50
C1=NCC2(CCc3ccccc3C2)N1 (stereo unspecified) | 99 |  | 2 | 5.3 | 19 | 1300 | 4 | 120 | 34 | 14400 | 7500 |  | 275
CN1C=NCC12CCc1ccccc1C2 (stereo unspecified) | 0 |  | 1.55 | 1.9 | 0 |  | 675 | 73 |  |  |  |  | 
